From ChEMBL document CHEMBL4513216, “Probing the Open Global Health Chemical Diversity Library for Multistage-Active Starting Points for Next-Generation Antimalarials” (ACS Infect Dis, 2020)

Test: Toxicity liver stage against HepG2, at 10uM
Assay type: cell-based
Parameters: test concentration 10 uM, cell line HepG2-A16-CD81EGFP
Details: human, HepG2-A16-CD81EGFP cells; read-out: INHIBITION
Method in brief: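 Uninfected HepG2-A16-CD81EGFP cells, 3 × 10^3 per well, 1536-well, plated on prespotted compound at 10 μM final, parasite-free screening media added to match infected plates; puromycin 10 μM positive, DMSO 0.5% negative; run in parallel with 48 h PbLuc assay at 37 °C, 5% CO2; viability by CellTiter-Glo luminescence, normalized to controls.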

Row | SMILES | cytotoxicity at 10 µM [%]
1 | NC(=O)Cn1cnc2nc3n(c2c1=O)CCC3 | 2.96
2 | NC(=O)CC1c2cccnc2C(=O)N1Cc1ccccc1 (stereo unspecified) | -5.8
3 | Cc1nn(C)cc1C1CC(=O)Nc2c1cnn2C(C)(C)C (stereo unspecified) | -5.45
4 | O=C(c1ccno1)N1CC(c2nc(-c3ccco3)no2)C1 | -11.3
5 | c1cnc(N2CC3(CCN(C4CCOC4)CC3)c3ccccc32)nc1 (stereo unspecified) | -4.2
6 | CCC(=O)N1CC[C@H]2C(=O)N(Cc3ccc(OC)cc3)CCO[C@H]2C1 | -114
7 | Cc1cccc(CN2CC3C[C@]3(NC(=O)c3ccoc3)C2)n1 (stereo partly specified) | -147
8 | Cn1cncc1CN1CCC2(CC1)CCN2c1ncccn1 | 9.61
9 | COc1cccc(CC(=O)N2CCc3nc(C(N)=O)sc3CC2)c1 | 9.94
10 | Fc1cnc(N2CCOCC3(CCCNC3)C2)nc1 (stereo unspecified) | -5.36
11 | Cc1ccccc1C(=O)N1CCCn2nnc(Cn3cccn3)c2C1 | 9.94
12 | O=c1ccc(-c2cccs2)nn1CN1CCOC(c2ccccc2)C1 (stereo unspecified) | 7.57
13 | COc1cccc(-n2nc(C(C)=O)c(C(C)=O)c2C)c1 | 9.51
14 | CC(=O)c1c(C)nn(S(=O)(=O)c2ccc(Cl)cc2)c1C | -6.74
15 | COC(=O)COc1nc(CC(C)C)c2c(c1C#N)CCCC2 | 21.5
16 | COCCO[C@@H]1C[C@H]2CN(C(=O)c3ccc(C)nc3)CCN2C1 | -2.2
17 | COCCN1CCC2(CCCN(C(=O)c3cnoc3C)C2)C1=O (stereo unspecified) | -23.8
18 | CS(=O)(=O)N1CCN(C(=O)c2cc(-c3ccco3)cs2)CC1 | 4.73
19 | CC(C)c1nc(O)c2nnn(C[C@@H]3CCCN(Cc4ccsc4)C3)c2n1 | -4.6
20 | CC(C)C(=O)N1CCC(C)(c2cc[nH]n2)CC1 | 1.96
21 | COCCn1cnnc1C1CCCN(C(C)C)C1 (stereo unspecified) | -27.6
22 | Cc1noc(C)c1-c1nc(N(C)C)ncc1-c1cnccn1 | -22.8
23 | Cc1nn(C)c(C)c1NC(=O)CNC(c1ccccc1)C1CCC1 (stereo unspecified) | 1.44

Row | SMILES | cytotoxicity at 10 µM [%]
24 | OCCOc1cc(F)ccc1NCc1ccc(F)c(F)c1 | -6.38
25 | Cc1nnc(NCc2ccc(F)cc2)o1 | 0.217
26 | CSCC(=O)N1CCOC(c2nc(C(C)C)n[nH]2)C1 (stereo unspecified) | -4.99
27 | CCOC(=O)C1(O)CCN(C(=O)Nc2cccc(F)c2)CC1 | -144
28 | CN(CC(=O)NCCC#N)C(c1ccccc1)c1ccccc1 | 6.51
29 | COc1cc2nc(C)sc2cc1NC(=O)C(C)NC(N)=O (stereo unspecified) | -9.93
30 | CCC(CC)C(=O)NS(=O)(=O)CCc1ccccc1 | 1.76
31 | C[C@@H]1CN(Cc2ccccc2F)CC(C(N)=O)O1 (stereo partly specified) | 1.95
32 | COc1cccc(-c2cnc(CNC(C)(C)c3nc(C)cs3)o2)c1 | 11.4
33 | CCOCC(=O)NC(C)Cc1ccccc1Br (stereo unspecified) | -11
34 | CCc1ocnc1C(=O)N1CCOCC1CC(=O)c1ccccc1 (stereo unspecified) | 5.92
35 | CC(C)(C)OC(=O)NCCNC(=O)c1ccc2cc[nH]c2c1 | -0.224
36 | O=C(NCc1nncn1C1CC1)Nc1ccc(OC2CCC2)c(F)c1 | -3.2
37 | CCNC(=O)NCc1cccc(N2CC=CC2)c1 | 5.03
38 | Cc1cnn(CC2CCCN2c2ccc(C#N)cn2)c1 (stereo unspecified) | 14
39 | Cn1nnc2cc(C(=O)NS(=O)(=O)Cc3ccc(F)cc3)ccc21 | -3.7
40 | Cc1cc(C(=O)Nc2ccc(OCC3CCOCC3)cc2)[nH]n1 | -7.04
41 | CC(C)N(CC(N)=O)Cc1csc(-c2ncccn2)n1 | 5.85
42 | CC(C(=O)NC1CC1)S(=O)(=O)c1cc2c(cc1Cl)OCCO2 (stereo unspecified) | -13.9
43 | c1cc(N2CCSCC2)ccc1CNc1cncc2nnnn12 | 5.51
44 | CCN(Cc1ccccc1)S(=O)(=O)C1CCS(=O)(=O)CC1 | 5.44
45 | CCn1nc(C)cc1C(=O)N1CCOc2cc(C)ccc21 | 10.5
46 | CCc1n[nH]c(C2CN(Cc3csc(COC)n3)CCO2)n1 (stereo unspecified) | 0.753

Row | SMILES | cytotoxicity at 10 µM [%]
47 | CCn1cnnc1CCNC(=O)C(C)(C)c1cccc(Cl)c1 | 7.76
48 | Cc1csc(CNC(=O)NCC(O)c2cccc(Cl)c2)n1 (stereo unspecified) | -14.6
49 | COCc1noc(C2(c3ccc(OC)cc3)CCOCC2)n1 | -22.3
50 | CC(=O)NCCc1ccc(S(=O)(=O)N(CC(C)C)C(C)C)s1 | 18.8
51 | Cc1ccc(N2CCCC3(CCN(C(=O)C4CC4)C3)C2)nn1 (stereo unspecified) | -109
52 | COc1cccc(-c2cc(C(=O)NCCCC(F)(F)F)[nH]n2)c1 | -13.9
53 | CCN(Cc1cn(CC2CCNCC2)nn1)CC1CCCO1 (stereo unspecified) | -1.77
54 | CCCc1nc(C)cc(NCCc2nnc(N)s2)n1 | 3.07
55 | Cc1nc(C2CCCNC2)cc(N(C)CCc2ccccc2)n1 (stereo unspecified) | -1.36
56 | CCn1nc(C)c(CCn2ccnc2-c2cc3n(n2)CCNC3)c1C | 5.15
57 | Cc1nn(C)c2nc(NCCCN3CCCC(C(N)=O)C3)sc12 (stereo unspecified) | -9.8
58 | CC[C@@]1(O)CCN(C(=O)c2cccc3cc(C)oc23)C[C@H]1O | 4.62
59 | COc1ccccc1OCCCc1cc(C)nc(N)n1 | 0.915
60 | COC(=O)[C@H]1C[C@@H](O)CCN1S(=O)(=O)c1cc(Cl)ccc1OC | 5.1
61 | CC(C)CN(Cc1ccc(C(F)(F)F)nc1)Cc1cnn(C)c1 | 1.42
62 | Cc1cc(C)c2[nH]c(C(=O)NCCN3CCNC3=O)c(C)c2c1 | 2.49
63 | CCN1CCC(CC(=O)NCCc2nc(O)cc(O)n2)CC1 | -4.76
64 | CCCc1cnc(C)nc1N1CCC(Cn2cc(CN(C)C)nn2)CC1 | -4.4
65 | CCc1ccc(CN2CCC(CNC(=O)c3ccc(C)nc3)C2)nc1 (stereo unspecified) | 7.78
66 | O=C(c1ccccc1-c1nnn[nH]1)N1CCOC(C(F)(F)F)C1 (stereo unspecified) | -1.67
67 | O=C(Cc1ccccc1C(F)(F)F)N1CCC2(CC1)[C@H](O)C[C@@H]2O | -4.87
68 | CC(=O)c1cc(CN2CCCC2c2nc3ccc(C)cc3[nH]2)cs1 (stereo unspecified) | 3.01
69 | COc1nc2c(cc1C(=O)NCCc1nc3ccccc3s1)CCC2 | 5.79

Row | SMILES | cytotoxicity at 10 µM [%]
70 | COCCc1noc(Cn2c(=O)[nH]c3ccccc32)n1 | -2.03
71 | CN1C[C@@H](n2cnc(-c3ccccc3)c2-c2nccn2C)C[C@H]1C(=O)O | -0.338
72 | Cc1cc(C)n2nc(C(=O)N[C@H]3C[C@H]4CN(C)CCN4C3)cc2n1 | -0.671
73 | Cc1cccc(C(=O)N2CCN(S(C)(=O)=O)[C@@H]3CS(=O)(=O)C[C@@H]32)n1 | 4.01
74 | O=C(c1ccc2sccc2c1)N1CCC(C(=O)O)(n2cccn2)CC1 | -2.77
75 | COc1cccn(Cc2nnc(-c3cccnc3)o2)c1=O | 7.99
76 | Cc1cc(C(=O)N2CCC(C)CC2)ccc1NS(C)(=O)=O | 3.09
77 | O=C(NCCc1ccncc1)c1cccc(S(=O)(=O)N[C@@H]2CCNC2)c1 | 4.93
78 | Cc1c(C(=O)NCC2CCN(Cc3c[nH]cn3)C2)[nH]c2ccccc12 (stereo unspecified) | -9.8
79 | COCc1nc(CNc2cc(C)nc(N3CCCCC3)n2)no1 | 9.84
80 | Cc1cc(CNC(=O)NCc2cccs2)no1 | -1.87
81 | CN(Cc1ccco1)C(=O)C1CSCN1C(=O)C1CCC1 (stereo unspecified) | -13.2
82 | c1cnc(-c2nc(CN3CCCC(N4CCCC4)C3)cs2)nc1 (stereo unspecified) | -12
83 | CC(=O)N(Cc1noc(C2CC2)n1)C1CCN(Cc2cc(C)on2)C1 (stereo unspecified) | -6.08
84 | Cc1nnc2n1CCN(Cc1nc(-c3ccoc3)no1)C2 | -5.86
85 | CC(C)c1nc(CNCC2CCCN2c2cccnn2)cs1 (stereo unspecified) | -4.84
86 | Cc1occc1C(=O)Nc1cnn(CCN2CCOCC2)c1 | -10
87 | Cc1cnn(C2CCCN(C(=O)c3ccnc(-n4cncn4)c3)C2)c1 (stereo unspecified) | -0.565
88 | CCN(CCNC(=O)c1cccc(C)c1C)C1CC1 | 3.43
89 | Cc1noc(C(C)C)c1C(=O)NCCCN1CCCCCC1=O | 1.91
90 | CCCc1noc(CN2CCC(N(C)Cc3nnc(C4CC4)o3)C2)n1 (stereo unspecified) | -0.775
91 | O=C(NCCc1ccn(-c2ccccc2)n1)N1CCCC(O)C1 (stereo unspecified) | -41.8
92 | CN1CCN(C(=O)c2cccc(OCc3cscn3)c2)CC1 | -6.18

Row | SMILES | cytotoxicity at 10 µM [%]
93 | CC(CN1CCOCC1)n1cncc1-c1ccc2c(c1)CCCN2C (stereo unspecified) | 12.3
94 | O=C(Cn1c(-c2ccco2)cc2cccnc21)N1CCCC1 | -4.04
95 | CCOc1ccc(CN[C@@H]2COC[C@H]2c2ccc(F)cc2)cc1 | 17.1
96 | Cc1ccoc1C(=O)N1CCc2ccc(=O)n(CCN(C)C)c2CC1 | 1.41
97 | Cc1ccc(C(=O)N2CCC3(CC2)NC(=O)CC3c2ccccc2)cn1 (stereo unspecified) | -2.47
98 | Cn1cc(C2CC(=O)NC23CCN(Cc2ccncc2)CC3)cn1 (stereo unspecified) | 13.2
99 | CCN(CC)CC1CN(Cc2cccc(C#N)c2)Cc2nccn2C1 (stereo unspecified) | -127
100 | Cc1ccc(N2CC3(COCCN(Cc4nccs4)C3)OCC2=O)s1 (stereo unspecified) | -13.5
101 | CNCC(=O)N1CCCC1c1n[nH]cc1-c1ccccc1F (stereo unspecified) | -0.136
102 | Cc1ccnc(OC[C@@]23CCO[C@@H]2CCN(C2CCC2)C3)n1 | 8.01
103 | COc1c(CNC2CCc3c(F)cccc32)c(C)nn1C (stereo unspecified) | 0.665
104 | O=C(c1ccncc1)N1CCC2(CC1)C(=O)Nc1ccccc12 | -146
105 | CS(=O)(=O)NC[C@H]1OC[C@@H]2CCN(Cc3ccc(F)cc3)C[C@@H]21 | -2.26
106 | Cn1cc(CN2CC[C@@H]3[C@@H](CO[C@H]3CNC(=O)c3ccco3)C2)cn1 | -142
107 | CCN1C(=O)[C@H]2CN(CC(C)C)C[C@H]2C12CCN(C(=O)NC(C)C)CC2 | 4.89
108 | Cc1cccc(CN2CC3(CCN(Cc4ccco4)CC3)OCC2=O)n1 | 8.1
109 | COC1C[C@@H]2CN(C(=O)c3ccc(C)s3)C[C@@H]2C1 (stereo partly specified) | -2
110 | CCC=C(C)C(=O)N1CSCC1C(=O)N(C)CCc1ccncc1 (stereo unspecified) | -9.72
111 | O=C(c1ccc[nH]1)N1C[C@@H]2CC[C@H]1CN(c1ncccn1)C2 | -7.12
